Key:
[1] = tested on: CH1 cells (ovarian carcinoma); experiment: MTT cytotoxicity assay, CH1; format: cell-based, human; conditions: for capacity of inhibiting tumor cell proliferation in vitro: CH1 ovarian cancer cells; for IC50: Homo sapiens, CH1, 96 h, read-out: IC50 CH1
Method in brief: (§1)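 Adherent monolayers grown in supplemented MEM with 10% heat-inactivated FBS at 37 °C, 5% CO2. Cells were trypsinised and seeded at 4 × 10^3 (A549), 1.5 × 10^3 (CH1) or 2.5 × 10^3 (SW480) per well, then left 24 h. Compound dilutions in complete medium were applied for 96 h. MTT was added for 4 h and formazan dissolved in DMSO; OD read at 550/690 nm versus untreated controls. IC50 was interpolated from the curves; ≥3 independent experiments, triplicates.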

Aqueous stability [2] = format: physicochemical; conditions: for Stability (amount of aqua complex in the solution), 1H NMR: D2O, after 18 or 24 h incubation (NMR: 18 h)
Method in brief: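 Test compound (1−2 mg/mL) dissolved in D2O; 1H NMR spectra recorded immediately after dissolution and again after 18 h to follow chlorido-to-aqua exchange.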

Aqueous stability [3] = format: physicochemical; conditions: water, 25 °C, after 18 or 24 h incubation
[4] = tested on: A549 cells (nonsmall cell lung carcinoma); experiment: MTT cytotoxicity assay, A549; format: cell-based; conditions: Homo sapiens, A549, 96 h, read-out: IC50 A549
Method in brief: as §1

[5] = tested on: SW480 cells (colon carcinoma); experiment: MTT cytotoxicity assay, SW480; format: cell-based; conditions: Homo sapiens, SW480, 96 h, read-out: IC50 SW480
Method in brief: as §1

rat skeletal myoblasts = conditions: in vitro, preliminary; cited from earlier work
topoisomerase II = conditions: electrophoretic assay with plasmid DNA; cited from earlier work

| Compound | capacity of inhibiting tumor cell proliferation in vitro [1] | Stability (amount of aqua complex in the solution), 1H NMR (Aqueous stability [2]) [%] | Stability (amount of aqua complex in the solution), CZE-ICP-MS (Aqueous stability [3]) [%] | IC50 [4] [µM] | IC50 [1] [µM] | IC50 [5] [µM] | sensitivity of CH1 cells relative to SW480 cells ([1]; ratio of IC50 SW480 / CH1) | free ligand from decomposition of the aqua species (Aqueous stability [2]; aqueous solution, over 24 h) | cytotoxic activity in rat skeletal myoblasts (rat skeletal myoblasts) | topoisomerase II inhibition (topoisomerase II) |
| --- | --- | --- | --- | --- | --- | --- | --- | --- | --- | --- |
| Chlorido(η^6-p-cymene)(nalidixicato-κ^2O,O)ruthenium(II) [Compound 2] | inactive | 94 | 93 |  |  |  |  |  |  |  |
| CCn1nc(C(=O)O)c(=O)c2cc3c(cc21)OCO3 [cin-H, cinoxacin] |  |  |  | > 320 | > 320 | > 320 |  |  |  |  |
| Chlorido(η^6-p-cymene)(cinoxacinato-κ^2O,O)ruthenium(II) [Compound 3] | inactive | 90 | 87 |  |  |  |  |  |  |  |
| CCn1cc(C(=O)O)c(=O)c2ccc(C)nc21 [nal-H, nalidixic acid] |  |  |  | > 320 | > 320 | > 320 |  |  |  |  |
| CC1COc2c(N3CCN(C)CC3)c(F)cc3c(=O)c(C(=O)[O-])cn1c23.Cc1ccc(C(C)C)cc1.[Cl-].[Ru+2] (centres unmarked) [Compound 1, chlorido(η^6-p-cymene)(ofloxacinato-κ^2O,O)ruthenium(II)] | moderate | 45 | 56 |  |  |  | about 10 times | more than 40% | no significant activity | very little topoisomerase II inhibition |
| CC1COc2c(N3CCN(C)CC3)c(F)cc3c(=O)c(C(=O)O)cn1c23 (centres unmarked) [oflo-H, ofloxacin, reference compound] |  |  |  | > 320 | > 320 | > 320 |  |  |  | very little topoisomerase II inhibition |
